Reference: ChEMBL document CHEMBL4706681, “New 2-Pyrazoline and Hydrazone Derivatives as Potent and Selective Monoamine Oxidase A Inhibitors” (J Med Chem, 2021)
Calls of active or inactive are those of the source. The rule behind the calls is not given here.

Columns and labels:
Mus musculus [1] = test: Antidepressant-like activity in CD1 mouse assessed as reduction in immobility time at 30 mg/kg, po administered via gavage for 7 days and measured 1 h post last dose by Porsolt-forced swim test; type: functional, organism-based; settings: time 7.0 day
Procedure, shortened: (§1)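 Male albino CD-1 mice (20–25 g), 12 h light/dark, food and water ad libitum. Dosed by oral gavage once daily for 7 days in 200 μL 0.5% CMC; vehicle-only controls. […] Forced swim test run 1 h after the last dose. Immobility scored every 60 s over 6 min; n = 8–12.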

[2] = Ex vivo inhibition of MAOA in CD1 mouse brain homogenates assessed as MAOA level at 30 mg/kg, po administered as single acute dose via gavage and measured after 1 hr by monoamine oxidase assay (reference value: 0.40 +/- 0.012 nmol/min/mg); type: functional
[3] = Permeability of compound in PBS/EtOH buffer (70:30) at 25 ug/ml incubated for 16 hrs by UV plate reader based PAMPA-BBB
Mus musculus [4] = test: Antidepressant-like activity in CD1 mouse assessed as maximum efficacy at 20 mg/kg, po administered as subchronic dose gavage for 7 days and measured 1 h post last dose by Porsolt-forced swim test; type: functional, organism-based; settings: time 7.0 day; procedure, shortened: as §1
[5] = biological target: T1, Amine oxidase [flavin-containing] A (Homo sapiens, UniProt P21397); test: Inhibition of recombinant human MAO-A expressed in baculovirus infected BTI insect cells using p-tyramine as substrate incubated for 30 mins by Amplex red reagent based fluorescence analysis
T1 sequence (P21397 whole entry): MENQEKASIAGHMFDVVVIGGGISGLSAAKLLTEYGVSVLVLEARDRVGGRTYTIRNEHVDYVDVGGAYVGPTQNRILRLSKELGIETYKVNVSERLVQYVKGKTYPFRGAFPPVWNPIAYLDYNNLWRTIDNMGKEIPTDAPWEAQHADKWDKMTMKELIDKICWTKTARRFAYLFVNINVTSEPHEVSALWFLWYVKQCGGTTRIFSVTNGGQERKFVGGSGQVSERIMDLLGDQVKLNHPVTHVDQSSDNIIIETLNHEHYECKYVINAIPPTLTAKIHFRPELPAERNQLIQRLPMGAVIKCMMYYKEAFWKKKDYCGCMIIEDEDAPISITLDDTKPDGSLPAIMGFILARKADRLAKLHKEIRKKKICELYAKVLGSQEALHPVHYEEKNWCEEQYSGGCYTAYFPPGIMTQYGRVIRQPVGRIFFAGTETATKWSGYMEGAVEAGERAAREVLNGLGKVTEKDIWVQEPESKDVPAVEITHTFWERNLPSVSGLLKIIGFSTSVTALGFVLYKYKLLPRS

[6] = Effect on locomotor activity in CD1 mouse assessed as total distance traveled at 30 mg/kg, po administered via gavage for 7 days by open field test; type: ADME, organism-based; settings: in vivo, 168 h, time 7 day
Procedure, shortened: (§2)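 Each mouse placed in the centre of a 50 × 50 × 30 cm black box and video-tracked; total distance travelled over 5 min; n = 8–10.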

[7] = biological target: T2, Amine oxidase [flavin-containing] B (Homo sapiens, UniProt P27338); test: Inhibition of recombinant human MAO-B expressed in baculovirus infected BTI insect cells using p-tyramine as substrate incubated for 30 mins by Amplex red reagent based fluorescence analysis; type: cell-based
T2 sequence (P27338 whole entry): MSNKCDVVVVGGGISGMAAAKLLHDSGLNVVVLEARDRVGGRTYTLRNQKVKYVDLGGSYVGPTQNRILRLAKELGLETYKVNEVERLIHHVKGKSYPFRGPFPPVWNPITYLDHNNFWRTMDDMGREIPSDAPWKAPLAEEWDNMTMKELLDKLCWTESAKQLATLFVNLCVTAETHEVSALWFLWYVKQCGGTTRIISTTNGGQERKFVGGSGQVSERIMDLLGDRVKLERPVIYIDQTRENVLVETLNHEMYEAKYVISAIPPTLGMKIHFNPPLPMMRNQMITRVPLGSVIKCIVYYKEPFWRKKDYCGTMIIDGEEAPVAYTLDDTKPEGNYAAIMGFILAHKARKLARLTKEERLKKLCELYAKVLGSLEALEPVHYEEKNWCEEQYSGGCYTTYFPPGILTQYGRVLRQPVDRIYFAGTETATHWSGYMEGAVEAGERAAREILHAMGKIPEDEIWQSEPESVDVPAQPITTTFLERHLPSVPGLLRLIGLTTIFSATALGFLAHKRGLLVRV

[8] = Ex vivo inhibition of MAOA in CD1 mouse brain homogenates assessed as 5-HT levels at 30 mg/kg, po administered as subchronic dose via gavage for 7 days and measured 1 hr post last dose by ELISA kit method (reference value: 0.78 +/- 0.01 ug/g); type: functional; settings: time 7 day
[9] = Ex vivo inhibition of MAOA in CD1 mouse brain homogenates assessed as 5-HT levels at 30 mg/kg, po administered as single acute dose via gavage and measured after 1 hr by ELISA kit method (reference value: 0.80 +/- 0.006 ug/g); type: functional
[10] = Ex vivo inhibition of MAOA in CD1 mouse brain homogenates assessed as inhibition of 5-HT deamination by measuring 5-HIAA metabolite levels by using at 30 mg/kg, po administered as subchronic dose via gavage for 7 days and measured 1 hr post last dose by HPLC analysis (reference value: 0.18 +/- 0.01 ug/g); type: functional; settings: time 7 day
[11] = Ex vivo inhibition of MAOA in CD1 mouse brain homogenates assessed as inhibition of 5-HT deamination by measuring 5-HIAA metabolite levels at 20 mg/kg, po administered as subchronic dose via gavage for 7 days and measured 1 hr post last dose by HPLC analysis (reference value: 0.18 +/- 0.01 ug/g); type: functional; settings: time 7 day
Mus musculus [12] = test: Antidepressant-like activity in CD1 mouse assessed as reduction in immobility time at 20 mg/kg, po administered via gavage as single dose measured after 1 hr by Porsolt-forced swim test; type: functional, organism-based
[13] = Ex vivo inhibition of MAOA in CD1 mouse brain homogenates assessed as dopamine levels at 20 mg/kg, po administered as single acute dose via gavage and measured after 1 hr by ELISA kit method (reference value: 7.08 +/- 0.58 ug/g); type: functional
[14] = Effect on locomotor activity in CD1 mouse assessed as total distance traveled at 20 mg/kg, po administered via gavage for 7 days by open field test; type: ADME, organism-based; settings: in vivo, 168 h, time 7 day; procedure, shortened: as §2
Mus musculus [15] = test: Antidepressant-like activity in CD1 mouse assessed as reduction in immobility time at 10 mg/kg, po administered as subchronic dose via gavage for 7 days and measured 1 h post last dose by Porsolt-forced swim test; type: functional, organism-based; settings: time 7.0 day; procedure, shortened: as §1
Mus musculus [16] = test: Antidepressant-like activity in CD1 mouse assessed as reduction in immobility time at 20 mg/kg, po via gavage administered as […] dose for 7 days and measured 1 h post last dose by Porsolt-forced swim test; type: functional, organism-based; settings: time 7.0 day
[17] = Ex vivo inhibition of MAOA in CD1 mouse brain homogenates assessed as inhibition of dopamine deamination by measuring DOPAC metabolite levels at 20 mg/kg, po administered as single acute dose via gavage and measured after 1 hr by HPLC analysis (reference value: 1.22 +/- 0.2 ug/g); type: functional
Mus musculus [18] = test: Antidepressant-like activity in po dosed CD1 mouse assessed as maximum efficacy administered as subchronic dose gavage for 7 days and measured 1 h post last dose by Porsolt-forced swim test; type: functional; settings: time 7 day; procedure, shortened: as §1

## COc1ccc(C2=NN(C(=O)Cn3c(=O)oc4ccc(C)cc43)C(c3cccc(OC)c3OC)C2)cc1 (stereo not drawn)
Mus musculus [1]
  Activity: Active
[2]
  Activity: 0.23 nmol/min/mg
[3]
  Papp at 16 h, 25 ug/ml: 8.05 ×10⁻⁶ cm/s
Mus musculus [4]
  Activity: inactive
[5]
  Ki: 0.009 µM
[6]
  Activity: Non-Toxic
[7]
  Ki: 655 µM
[8]
  Activity: 1.15 µg/g
[9]
  Activity: 1.1 µg/g
[10]
  Activity: 0.3 µg/g

## O=C(NCCN1CCOCC1)c1ccc(Cl)cc1 [MOCLOBEMIDE]
[11]
  Activity: 0.23 µg/g
Mus musculus [12]
  Activity: Active
[13]
  Activity: 7.1 µg/g
[14]
  Activity: Non-Toxic
Mus musculus [15]
  Activity: Active
Mus musculus [16]
  Activity: Active
[17]
  Activity: 1.24 µg/g
Mus musculus [18]
  Emax: 20 mg/kg
